Source: PubChem BioAssay (several laboratories)
TAG inh: triacylglycerol accumulation inhibition. H9c2 cells, Nile Red lipid (TAG) fluorescence; cells loaded with 200 µM oleic acid. inhibition, % at 12.5 µM. 230,000 compounds, 0.66% hits. AID 651582;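 active = pattern-corrected inhibition of lipid staining of at least 50% with the nuclear-stain viability signal not falling by more than 50%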;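 note: 0% = DMSO wells and 100% = triacsin C control wells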
Vif imaging: HIV Vif inhibition; HEK293T cells, Vif self-association by quenched fluorescence, imaging, 24 h; inhibition, % at 7.49 µM; 340,000 compounds, 0.35% hits; in the data active = inhibition above about 50%, passing the limit was not always enough
SMARCA2 activ: activators of SMARCA2 function; MG213 cells, MMTV-luciferase reporter, dexamethasone, overnight; 370,000 compounds, 1% hits; activation, % at 9.1 µM; in the data active = activation above about 7.8%;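 note: 0% = vehicle wells and 100% = reference activator wells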
SR-BI DiI inh: blocks mouse SR-BI lipid uptake from DiI-HDL; Q61009; ldlA[mSR-BI] CHO cells, DiI-HDL uptake fluorescence, 3 h; inhibition, % at 12.5 µM; 320,000 compounds, 0.96% hits; AID 488896;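 active = mean replicate inhibition of at least 70% and a set share of replicates each scoring 70 or more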;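 note: 0% = median of neutral control wells and 100% = median of positive control wells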
Target sequence (Q61009 whole entry, looked up): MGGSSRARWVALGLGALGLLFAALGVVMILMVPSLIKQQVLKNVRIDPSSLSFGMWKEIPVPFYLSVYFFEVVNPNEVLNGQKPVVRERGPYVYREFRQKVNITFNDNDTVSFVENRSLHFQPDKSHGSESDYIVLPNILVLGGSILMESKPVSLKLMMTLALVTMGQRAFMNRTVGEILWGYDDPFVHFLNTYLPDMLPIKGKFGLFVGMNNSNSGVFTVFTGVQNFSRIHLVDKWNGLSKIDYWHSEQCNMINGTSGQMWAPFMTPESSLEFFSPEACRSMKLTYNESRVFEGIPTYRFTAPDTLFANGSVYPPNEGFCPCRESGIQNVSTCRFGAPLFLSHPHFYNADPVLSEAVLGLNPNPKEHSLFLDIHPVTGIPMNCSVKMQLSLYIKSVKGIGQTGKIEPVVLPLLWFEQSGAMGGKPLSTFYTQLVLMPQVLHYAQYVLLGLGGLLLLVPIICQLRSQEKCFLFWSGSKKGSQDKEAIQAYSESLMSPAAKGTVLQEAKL
SR-BI DiI-HDL act: enhances SR-BI lipid uptake from DiI-HDL | CHO ldlA[mSR-BI] cells, DiI-HDL uptake fluorescence, 3 h; 100 = double the neutral-control signal | activation, % at 12.5 µM | 320,000 compounds, 0.096% hits | AID 504775;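 active = mean replicate activation of at least 60% and every replicate at or above 60%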;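 note: 0% = median plate neutral-control signal and 100% = twice that signal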
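Material: SR-BI-overexpressing, LDLR-lacking CHO cells; schedule: compound exposure 3 h, 37 °C; reagent: DiI-labelled HDL at 10 µg/mL final; technique: bottom-read fluorescence, 550/595 nm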
TAG conf: triacylglycerol accumulation inhibition, confirmation | shares compounds with TAG inh | H9c2 lipid accumulation, Nile Red fluorescence; cells loaded with 200 µM oleic acid | inhibition, % at 12.5 µM | 990 compounds, 71% hits;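 active = mean inhibition across replicates of 40% or more; inactive = mean inhibition below 40%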;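 note: plate controls were DMSO only wells for no effect and Triacsin C treated wells for full effect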
* = called active by the depositor; ? = inconclusive; . = not tested or not shown. In the library only some 2.5% were active in any assay of this set; here they are far more common.

SMILES | TAG inh | Vif imaging | SMARCA2 activ | SR-BI DiI inh | SR-BI DiI-HDL act | TAG conf
CN(c1ccccc1)S(=O)(=O)c1cc(C(=O)OCC(=O)c2c(N)n(C)c(=O)n(C)c2=O)ccc1Cl | -8.3 | 0.0 | -2.1 | -5.4 | 5.4 | .
CCCCN1C=C(C(=O)OC)C(c2ccccc2C(F)(F)F)C(C(=O)OC)=C1 | 54.2* | -4.2 | -2.0 | -18.7 | 18.7 | 31.1
Cc1ccc(C(=O)Nc2ccsc2C(=O)O)cc1 | . | 4.9 | 7.1 | -43.5 | 43.5 | .
O=C(Nc1nc(-c2cc(F)ccc2F)cs1)c1cccc(N2C(=O)CCC2=O)c1 | 3.5 | 2.7 | -3.4 | 68.2 | -68.2 | .
COc1ccc(CNC(=O)Nc2nc(C(N)Cc3ccc(Cl)cc3)cs2)cc1 (stereo not given) | 50.2* | -2.5 | -6.8 | . | . | 58.6*
CSc1ccccc1NC(=O)C1(C)CCN1C(=O)Cc1ccc(-c2ccccc2)cc1 (stereo not given) | 5.9 | -10.2 | -1.6 | . | . | .
CC(C)(C)n1c(O)c2n(c1=O)Cc1ccccc1N=C2c1ccccc1 | . | -2.5 | -1.1 | . | . | .
Cc1ccc(NC(=O)c2cc([N+](=O)[O-])ccc2NCc2cccnc2)cc1Cl | 67.8* | -7.8 | -0.5 | 9.1 | -9.1 | 40.5*
O=S1(=O)N[C@H](Cc2ccccc2)COc2cccc(NCCO)c21 | . | . | 2.8 | . | . | .
CC(C)(C)OC(=O)N(CCc1ccccc1)Cc1ccccc1OCc1cccc(NC(=O)/C=C/c2ccccc2)c1 | 53.1* | . | -2.2 | 50.2 | -50.2 | 43.2*
CC(C)(C)OC(=O)N(CCc1ccccc1)Cc1ccc(OCc2cccc(NC(=O)/C=C/c3ccccc3)c2)cc1 | 50.9* | . | 2.4 | 67.7 | -67.7 | 65.3*
COc1cccc(/C=N/NC(=O)CSc2cccc3cccnc23)c1 | 61.0* | -13.9 | -1.3 | -7.9 | 7.9 | 55.7*
COc1cc(-n2c(C)cc(O)cc2=O)ccc1Cl | . | . | 0.4 | . | . | .
O=[N+]([O-])c1ccc(Nc2nc(NC3CCCCC3)nc(N3CCCC3)n2)cc1 | 60.9* | 0.2 | -1.9 | ? | -73.2 | 82.0*
O=C(N/N=C/c1cc(Br)cc(Br)c1O)c1cccc(S(=O)(=O)N2CCOCC2)c1 | 42.6 | ? | -2.2 | . | . | .
Cc1cc(N2CCN(Cc3cn(C)nc3-c3ccccc3F)CC2)cc(C)n1 | 74.3* | -0.2 | -0.7 | 2.8 | -2.8 | 83.6*
CCN1CCN(c2cc(C)c3cc(NC(=O)c4ccc(Br)o4)ccc3n2)CC1 | 58.4* | 7.8 | 5.8 | 51.8 | -51.8 | 37.1
Cc1cc(CNC[C@H]2O[C@@H](n3cnc(C(N)=O)n3)[C@H](O)[C@@H]2O)c(C)n1-c1cccnc1 | 13.8 | . | -5.7 | 16.2 | -16.2 | .
Cc1ccccc1CN1CCCCC(NC(=O)c2ccc(F)c(F)c2)C1=O (stereo not given) | . | . | -4.3 | . | . | .
CCCCC(CC)C(=O)Nc1cc(C(=O)NCc2ccc(C)cc2)ccc1N1CCC2(CC1)CC(c1ccccc1)=NO2 (stereo not given) | 55.9* | -0.3 | 0.0 | 30.8 | -30.8 | 54.8*
COc1cc(OC)cc(-n2nnnc2SCC(=O)Nc2nc3c(s2)CCCC3)c1 | . | 3.8 | 0.5 | 4.6 | -4.6 | .
COc1cc(Cl)cc(/C=C/c2ccc3cccc(O)c3n2)c1OC | . | 0.3 | -1.2 | 49.7 | -49.7 | .
O=C(Nc1cccc2ncccc12)c1ccc(Cl)cc1 | 70.6* | -4.3 | 1.0 | 28.0 | -28.0 | 74.6*
Cc1ccccc1C(=O)N1CCC[C@@H]1C(=O)N1CCC[C@H]1C(=O)NCc1ccccc1 | . | . | -6.0 | . | . | .
CCN(CC)CCn1c2c(c(SCC(=O)Nc3ccc(C)c(F)c3)nc1=O)CCC2 | 11.5 | 10.9 | -2.6 | -21.3 | 21.3 | .
SMILES | TAG inh | Vif imaging | SMARCA2 activ | SR-BI DiI inh | SR-BI DiI-HDL act | TAG conf
COc1cc(/C=C2/C(=N)N3C=CSC3=NC2=O)ccc1OCCCOc1ccccc1C | . | 10.8 | 1.4 | 61.8 | -61.8 | .
COc1ccc(NC(=S)N(CCCN2CCCC2)Cc2cccn2Cc2ccc(Cl)cc2)cc1Cl | 71.0* | -3.1 | -1.0 | -0.9 | 0.9 | 56.4*
CCOc1ccc2nc(NC(=O)C3CCCN(S(=O)(=O)c4c(C)noc4C)C3)sc2c1 (stereo not given) | 56.8* | -8.5 | 1.3 | 49.4 | -49.4 | 74.8*
COc1cc(Nc2nc3ccccc3nc2NS(=O)(=O)c2ccc([N+](=O)[O-])cc2)cc(OC)c1OC | . | 0.4 | -3.1 | 57.9 | -57.9 | .
COc1ccc(CNC(=O)c2ccc(N3CCC4(CC3)CC(c3ccc(Cl)cc3)=NO4)c(NC(=O)Cc3ccc(F)cc3)c2)cc1 | 60.2* | -2.0 | 1.6 | 37.1 | -37.1 | 43.9*
O=C(O)COc1ccccc1/C=N/NC(=O)c1cc(-c2ccccc2)nc2ccccc12 | -1.4 | . | -0.6 | . | . | .
CCOC(=O)c1cc(-c2ccccc2)sc1NC(=O)COC(=O)c1cccc(S(N)(=O)=O)c1 | 78.1* | 55.2* | -4.0 | 17.1 | -17.1 | 68.2*
Cc1cccc(Nc2nc(NCc3ccco3)nc(N3CCOCC3)n2)c1 | 86.4* | -9.8 | -0.5 | 33.1 | -33.1 | 82.7*
CCC1SC2=NC(C)=C(C(=O)OCC(C)C)C(/C=C/c3ccccc3OC)N2C1=O (stereo not given) | 71.9* | 18.5 | -3.3 | -3.3 | 3.3 | 20.9
Cc1ccc(NC(=S)N(CCCN2CCCC2)Cc2cccn2Cc2ccc(Cl)cc2)cc1Cl | 78.2* | -1.0 | -4.6 | -10.9 | 10.9 | 93.4*
CSc1cc(-c2ccccc2)n(Cc2c(Cl)cccc2Cl)c(=O)c1C#N | 58.0* | 7.6 | 1.0 | -39.5 | 39.5 | 68.0*
CC(CC(=O)Nc1ccc2c(c1)c(=O)n(C)n2-c1ccc2ccccc2c1)C(F)(F)F (stereo not given) | 54.6* | -11.1 | -1.3 | . | . | 44.1*
Cc1ccc(Nc2cc(C)nc(-c3ccccc3O)n2)cc1 | -13.2 | -6.9 | 3.7 | 49.9 | -49.9 | .
COc1ccccc1CCNC(=O)c1cc(-c2ccccn2)nc2ccccc12 | 12.2 | -17.7 | -1.8 | 15.7 | -15.7 | .
C[C@@H]1CN([C@@H](C)CO)C(=O)c2cccc(NC(=O)C3CCCCC3)c2O[C@@H]1CN(C)Cc1ccc(Cl)c(Cl)c1 | 54.5* | 8.4 | 0.3 | -17.7 | 17.7 | 70.0*
O=C(Nc1nc2ccccc2[nH]1)C1CCCC1 | 9.6 | -9.0 | 1.3 | -3.8 | 3.8 | .
CN(C)CCCNC(=O)C[C@H]1C[C@H](C(=O)N2CCCCC2)[C@@]2(CCc3ccccc3)c3[nH]c4cc(-c5ccco5)ccc4c3CCN2C1=O | 57.0* | -6.7 | -3.6 | -47.3 | 47.3 | 70.2*
COC(=O)C1=C(C)N(Cc2ccccc2C(F)(F)F)C(=NCc2ccc(OC)cc2)NC1c1cccc(Cl)c1 (stereo not given) | . | . | -2.6 | . | . | .
COc1cccc(CNC(=O)C2CCCN(c3ncccn3)C2)c1OC (stereo not given) | . | . | -2.2 | . | . | .
